Test results taken from ChEMBL document CHEMBL2034831, “Quinazoline-tyrphostin as a new class of antitumor agents, molecular properties prediction, synthesis and biological testing” (Eur J Med Chem, 2012).

Columns and labels:
Type in all cases: functional, cell-based
MCF7 = assay: Cytotoxicity against human MCF7 cells after 3 days by MTT assay; details: MCF7, 72 h
Outline: (§1)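 Cells kept in RPMI-1640 with 10% calf serum. Exponentially growing cells seeded at 4 × 10⁴ cells/mL, then medium replaced with fresh medium holding test compound (controls got solvent only). After incubation, MTT added for a further 4 h at 37 °C and formazan dissolved in DMSO. Read by OD. %inhibition = (OD control − OD test)/OD control × 100. Compounds giving ≥70% inhibition in a one-dose prescreen were serially diluted (0.06–0.002 range) for IC50.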

HepG2 = assay: Cytotoxicity against human HepG2 cells after 3 days by MTT assay; details: HepG2, 72 h; outline: as §1
HeLa = assay: Cytotoxicity against human HeLa cells after 3 days by MTT assay; details: 72 h; outline: as §1

SMILES | IC50 (MCF7) [µM] | IC50 (HepG2) [µM] | IC50 (HeLa) [µM]
Cc1ccc2nc(C)n(NC(=O)c3sc4c(c3N)CCCC4)c(=O)c2c1 | 18 | 22 | 31
Cc1ccc2nc(C)n(NC(=O)/C(C#N)=C/c3ccc(O)c(O)c3)c(=O)c2c1 | 8 | 8 | 8
Cc1ccc2nc(C)n(NC(=O)c3sc(=S)n(Cc4ccccc4)c3N)c(=O)c2c1 | 10 | 32 | 26
Cc1ccc2nc(C)n(NC(=O)/C(C#N)=C/c3ccc([N+](=O)[O-])cc3)c(=O)c2c1 | 12 | 10 | 15
Cc1ccc2nc(C)n(-n3c(N)c(C#N)c(-c4ccccc4)c(C#N)c3=O)c(=O)c2c1 | 8 | 10 | 5
CCOC(=O)c1c(N)sc(C(=O)Nn2c(C)nc3ccc(C)cc3c2=O)c1N | 16 | 22 | 23
Cc1ccc2nc(C)n(NC(=O)CC#N)c(=O)c2c1 | 40 | 55 | 30
Cc1ccc2nc(C)n(NC(=O)/C(C#N)=C/c3ccc(Cl)cc3)c(=O)c2c1 | 12 | 9 | 12
Cc1ccc2nc(C)n(NC(=O)/C(C#N)=C/c3cccc(O)c3)c(=O)c2c1 | 15 | 14 | 14
Cc1ccc2nc(C)n(NC(=O)/C(C#N)=C/c3ccc(O)cc3)c(=O)c2c1 | 14 | 13 | 13
Cc1ccc2nc(C)n(NC(=O)/C(C#N)=N/Nc3ccc(S(N)(=O)=O)cc3)c(=O)c2c1 | 9 | 9 | 12
Cc1ccc2nc(C)n(NC(=O)/C(C#N)=N/Nc3ccccc3)c(=O)c2c1 | 19 | 12 | 79
Cc1ccc2nc(C)n(-n3c(N)cc(N)c(C#N)c3=O)c(=O)c2c1 | 10 | 17 | 15
Cc1ccc2nc(C)n(NC(=O)c3sc(N)c(C#N)c3N)c(=O)c2c1 | 10 | 15 | 15
CCOC(=O)c1c(-c2ccccc2)c(C#N)c(=O)n(-n2c(C)nc3ccc(C)cc3c2=O)c1N | 17 | 52 | 21
Cc1ccc2nc(C)n(NC(=O)c3cc4ccccc4oc3=N)c(=O)c2c1 | 17 | 23 | 38
Cc1ccc2nc(C)n(NC(=O)c3sc(=S)n(-c4ccccc4)c3N)c(=O)c2c1 | 13 | 27 | 35
Cc1ccc(/C=C(\C#N)C(=O)Nn2c(C)nc3ccc(C)cc3c2=O)cc1 | 10 | 12 | 9
Cc1ccc2nc(C)n(-n3c(O)cc(N)c(C#N)c3=O)c(=O)c2c1 | 26 | 41 | 45
Cc1ccc2nc(C)n(NC(=O)/C(C#N)=C/c3ccccc3)c(=O)c2c1 | 9 | 14 | 13
COc1cccc2c1C(=O)c1c(O)c3c(c(O)c1C2=O)C[C@@](O)(C(=O)CO)C[C@@H]3O[C@H]1C[C@H](N)[C@H](O)[C@H](C)O1 [DOXORUBICIN] | – | 9 | 8
